High-throughput results from PubChem.
An excerpt weighted towards active compounds, which were near 2.6% of everything screened.
TCR CD3 inh – human TCR-CD3 binding inhibition; TAMRA-labeled TCR probe fluorescence, biochemical; inhibition, % at 9.4 µM; actives 0.37% (n = 360,000); AID 651800; in the data active = inhibition above about 19%;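 note: recombinant mutant TCR 2C K166C tagged with TAMRA read by polarization; 0% = receptor in buffer alone and 100% = receptor with positive control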
HTRA1 inh – inhibitors of human serine peptidase HTRA1; actives 0.5% (n = 340,000); AID 504803; recombinant HTRA1, FP-rhodamine activity-based probe, fluorescence polarization; inhibition, % at 5.96 µM; in the data active = inhibition above about 36%;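 note: 0% = enzyme with DMSO and 100% = wells lacking enzyme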
mABHD4 FP – inhibitors of mouse ABHD4 | inhibition, % at 8.92 µM | actives 0.54% (n = 370,000) | Q8VD66 | AID 720543 | purified mABHD4, FP-Rh probe fluorescence polarization;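 active = inhibition exceeding the mean over every tested compound plus 3 SD, cut at about 30% in these data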;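 note: 0% = plate median of compound wells and 100% = S159A mutant with DMSO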
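Assay system: mABHD4 protein; medium: HEPES pH 7.0, NaCl, Pluronic buffer; dosing: 8.92 µM, single dose; schedule: 45 min + 60 min at 25 °C; signal: FP readout, ex 525 nm / em 598 nm; read-out: normalized percent inhibition of probe labeling; repeats: single replicate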
PRMT1 FP inh – PRMT1 (human) inhibition, primary screen; Q99873; recombinant PRMT1, activity-based probe fluorescence polarization; inhibition, % at 2.79 µM; actives 1.3% (n = 370,000);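 active = inhibition above about 21% made by adding two undisclosed values, limit read from the data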
Target sequence (Q99873 whole entry, looked up): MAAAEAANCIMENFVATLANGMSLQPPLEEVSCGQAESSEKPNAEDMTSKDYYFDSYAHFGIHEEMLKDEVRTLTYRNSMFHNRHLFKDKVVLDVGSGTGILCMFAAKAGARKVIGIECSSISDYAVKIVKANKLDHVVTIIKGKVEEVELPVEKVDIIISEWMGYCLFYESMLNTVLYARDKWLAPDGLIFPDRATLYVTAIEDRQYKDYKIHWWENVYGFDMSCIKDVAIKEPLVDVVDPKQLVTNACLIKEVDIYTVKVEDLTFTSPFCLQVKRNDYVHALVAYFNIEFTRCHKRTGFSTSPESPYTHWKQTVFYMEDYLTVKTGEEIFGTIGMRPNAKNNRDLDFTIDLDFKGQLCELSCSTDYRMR
SIAE primary – human SIAE inhibition, primary screen | Q9HAT2 | SIAE FP-Rh probe binding, fluorescence polarization | inhibition, % at 9.66 µM | actives 0.69% (n = 370,000) | AID 1053197;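 active = inhibition above a cutoff: mean of compounds within the control limits plus 3 SD of those, cut at about 17% in these data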;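 note: 0% = plate median of compound wells and 100% = probe without SIAE protein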
PRMT1 confirm – confirmation of human PRMT1 inhibitors. inhibition, % at 2.79 µM. actives 42% (n = 3,300). recombinant His-PRMT1, activity-based probe fluorescence polarization. shares compounds with PRMT1 FP inh. AID 687036;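 active = mean inhibition across replicates above the hit cutoff derived for the earlier primary screen, cut at about 22% in these data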
Starred values were filed as active, the others as inactive; nt = not tested or not shown.

SMILES	TCR CD3 inh	HTRA1 inh	mABHD4 FP	PRMT1 FP inh	SIAE primary	PRMT1 confirm
Cc1cc(C)nc(SCCc2ccncc2)n1	-6	1	8	30*	-6	11
O=C(C1CCN(C2CC(=O)N(Cc3ccccc3)C2=O)CC1)N1CCCCCC1 (stereo unspecified)	8	8	2	57*	3	2
CC(/C=C/c1ccc(C)o1)=C\C(=O)O	-1	-1	2	30*	6	12
O=C(O)c1cccc(N2C(=O)C=CC2=O)c1	3	-3	3	59*	10	84*
COC(=O)C1CCN(C2CC(=O)N(c3cc(C)cc(C)c3)C2=O)CC1 (stereo unspecified)	0	6	4	57*	-6	-2
O=C(Cc1ccccc1)Nc1cccc(N2C(=O)C=CC2=O)c1	4	-8	6	96*	-7	95*
Cc1onc(-c2c(Cl)cccc2Cl)c1C(=O)Nc1ccc(C(N)=O)cc1	1	-6	-6	4	1	nt
CCCCCNC(=O)C(c1ccc(OC)cc1)n1c(=O)c(-c2ccco2)nc2ccccc21 (stereo unspecified)	-13	nt	-10	28*	-8	14
C/C(=N\NC(=O)CCc1c(C)n[nH]c1C)c1ccc([N+](=O)[O-])cc1	4	3	-1	-2	-3	nt
Cc1ccccc1S(=O)(=O)N(C)C[C@H]1OCc2cnnn2CCCC(=O)N([C@H](C)CO)C[C@@H]1C	-5	nt	4	4	-1	nt
O=C(Nc1nncs1)c1cc(-c2ccco2)nc2ccccc12	7	2	3	36*	-4	9
CCOc1ccc(N2C(=O)CC(N3CCOCC3)C2=O)cc1 (stereo unspecified)	-6	-6	-3	10	3	nt
COc1cccc(CNC(=O)COC(=O)c2ccc(-c3ccc(O)cc3)cc2)c1	6	-2	-6	-4	3	nt
Cc1ccc(S(=O)(=O)N2CCC(C(=O)OCC(=O)N(Cc3ccccc3)C(C)C)CC2)cc1C	1	-14	-4	6	6	nt
CCC1(CC)Cc2ccccc2C(CC(=O)N2CCOCC2)=N1	-3	3	4	35*	1	31*
COc1ccc2c(c1)S/C(=C\C(=O)c1ccncc1)N2C	-1	1	-5	45*	4	11
Fc1ccc(CSc2ccc(-c3ccco3)nn2)cc1	-6	-6	14	54*	6	-1
Cc1ccc(Cl)c2c(N=Nc3ccccc3)c(O)[nH]c12	2	4	0	1	-3	nt
COc1c(F)c(F)c(C(=O)Nc2ccc(-c3nc4ccccc4[nH]3)cc2)c(F)c1F	2	-1	4	-1	2	nt
COC(=O)c1ccc(CNC(=O)[C@@H]2CCCN2S(=O)(=O)c2ccccc2F)cc1	-1	6	2	-1	5	nt
CC1=C(C(=O)Nc2ccccc2)C(c2ccc(C)o2)n2c(s/c(=C\c3ccco3)c2=O)=N1 (stereo unspecified)	-2	7	5	53*	-4	-3
COc1ccc(N2C(=O)CC(Sc3ncn[nH]3)C2=O)c(OC)c1 (stereo unspecified)	1	-1	-5	89*	3	36*
Cc1ccccc1CS(=O)(=O)c1nnc([C@H](CC(C)C)NC(=O)OC(C)(C)C)o1	-9	1	25	27*	-7	15
COc1ccc(/C=N/n2c(-c3n[nH]c4c3CCC4)n[nH]c2=S)c(OC)c1OC	9	3	-1	0	2	nt
COc1ccc(OC)c(-c2cc(C3CCN(c4cc(Cl)nc(N)n4)CC3)[nH]n2)c1	-3	-36	-5	40*	-2	-1
SMILES	TCR CD3 inh	HTRA1 inh	mABHD4 FP	PRMT1 FP inh	SIAE primary	PRMT1 confirm
COC(=O)[C@H](Cc1ccccc1)N[C@H](c1ccc(OC)cc1)[C@@H](O)Cc1ccccc1	9	nt	-6	0	-1	nt
COc1cc(C)c2c(c1C=O)Oc1c(c(C)c(O)c3c1C(O)OC3=O)OC2=O (stereo unspecified)	-8	8	26	38*	-2	-5
Cc1ccc(N2C(=O)C3C4C=CC(CNC(=S)N5CCN(c6ccccn6)CC5)(O4)C3C2=O)cc1 (stereo unspecified)	-1	3	-4	57*	3	48*
Cc1cccc(NS(=O)(=O)c2ccc(C)c(C(=O)NCC(c3cccs3)N3CCOCC3)c2)c1 (stereo unspecified)	11	-2	0	-6	4	nt
CC(C)C1CC(N(C)C)=CC(=S)N1 (stereo unspecified)	0	nt	2	35*	5	1
CC(=O)c1ccc(N2CCN(S(=O)(=O)c3ccc4c(c3)NC(=O)CC(=O)N4)CC2)cc1	6	-5	4	1	-1	nt
O=C(c1ccco1)N1CCC(c2nc3ccccc3[nH]2)CC1	-5	0	1	-1	6	nt
Cc1ccc(/C=N/n2c(COc3ccccc3)n[nH]c2=S)s1	11	0	-5	27*	10	4
O=C(COC(=O)c1ccc(Br)o1)Nc1ncc([N+](=O)[O-])s1	-5	17	23	12	-8	nt
O=C(NCC1CCN(C(=O)C(=O)c2cccs2)CC1)c1ccc2c(c1)OCO2	3	nt	0	-2	-1	nt
CC1CC(C)CN(C(=O)c2cccc(S(=O)(=O)N(C)c3ccccc3)c2)C1 (stereo unspecified)	3	-3	2	-1	3	nt
Cc1ccc(CNC(=O)CC(C)S(=O)(=O)c2ccc3c(c2)NC(=O)CS3)o1 (stereo unspecified)	-4	-6	6	44*	-8	15
C=C1[C@H](C)CN(S(=O)C(C)(C)C)[C@H]1CCO (stereo partly specified)	-4	nt	3	4	2	nt
COc1ccc(CCNC2CC(=O)N(CCc3ccccc3)C2=O)cc1 (stereo unspecified)	0	0	-2	45*	1	-1
Cc1nn(C)c(-c2n[nH]c(=S)n2Cc2ccco2)c1Cl	-5	3	-8	28*	-3	3
CCN1C(=O)N/C(=C/c2ccc(C)o2)C1=O	15	-1	4	56*	7	9
O=C(NCc1n[nH]c(=S)n1-c1cccc(C(F)(F)F)c1)c1ccc(S(=O)(=O)N2CCCCC2)cc1	4	3	-10	28*	-4	8
O=C(COc1ccccc1)NC(=S)Nc1ccc(Br)cn1	-5	nt	6	31*	6	3
CCC(CC)CN1CCC(CN2C(=S)NC[C@@H]2Cc2ccccc2)CC1	-3	nt	-6	0	2	nt
O=C1COc2ccc(S(=O)(=O)Nc3ccc(F)cc3)cc2N1	-8	1	9	1	5	nt
